Experimental data as given in ChEMBL document CHEMBL2034912, “Synthesis of 4-methylcoumarin derivatives containing 4,5-dihydropyrazole moiety to scavenge radicals and to protect DNA” (Eur J Med Chem, 2012).
Calls of active or inactive are those of the source.

Legend:
Format in all cases: functional
[1] = Antioxidant activity against AAPH-induced DNA oxidation assessed as decrease in thiobarbituric acid reactive substances at 80 to 200 uM measured every 120 mins by spectrophotometry
Summary of the method: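 DNA (final 2.0 mg/mL) and AAPH (final 4.0 mM) in phosphate buffer with 10.0 mM EDTA; test compounds added in DMSO across various concentrations; 2.0 mL aliquots incubated at 37 °C. Three tubes withdrawn every 120 min, cooled, treated with TBA and 3.0% trichloroacetic acid, then boiled 15 min; TBARS absorbance read. Inhibition period (t_inh) fitted linearly against concentration.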

[2] = Antioxidant activity assessed as ABTS radical scavenging activity at 40 uM
Summary of the method: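 ABTS (4.0 mM) oxidized with 1.41 mM K₂S₂O₈ for 16 h to form the radical cation, then diluted with ethanol to absorbance about 0.70. Compound added at 0.04 mM, and absorbance decay at 734 nm followed over time. Number of radicals trapped (n) is the depleted ABTS radical concentration divided by antioxidant concentration.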

[3] = system: Radical scavenging activity; experiment: Antioxidant activity assessed as DPPH radical scavenging activity at 40 uM
Summary of the method: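 DPPH dissolved in ethanol to absorbance about 1.00 at 517 nm (ε […] M⁻¹ cm⁻¹). Compound added as an ethanol solution at a single final concentration, and the decay of DPPH absorbance recorded.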

Measured: Activity

Cc1cc(=O)oc2c(C3=NNC(c4cccc([N+](=O)[O-])c4)C3)c(O)ccc12 (centres undefined)
active: all assays above

CC(=O)N1N=C(c2c(O)ccc3c(C)cc(=O)oc23)CC1c1cccc([N+](=O)[O-])c1 (centres undefined)
active: all assays above

CC(=O)N1N=C(c2c(O)ccc3c(C)cc(=O)oc23)CC1c1ccc(O)c(O)c1 (centres undefined)
active: all assays above

COc1cc(C2CC(c3c(O)ccc4c(C)cc(=O)oc34)=NN2C(C)=O)ccc1O (centres undefined)
active: all assays above

COc1cc(C2CC(c3c(O)ccc4c(C)cc(=O)oc34)=NN2)ccc1O (centres undefined)
active: all assays above

CC(=O)N1N=C(c2c(O)ccc3c(C)cc(=O)oc23)CC1c1ccccc1O (centres undefined)
active: all assays above

O=c1ccc2cc3ccoc3c(O)c2o1
active: all assays above

CC(=O)N1N=C(c2c(O)ccc3c(C)cc(=O)oc23)CC1c1ccc(O)cc1O (centres undefined)
active: all assays above
